According to ChEMBL document CHEMBL2203029, “Discovery and Structural Modification of 1-Phenyl-3-(1-phenylethyl)urea Derivatives as Inhibitors of Complement” (ACS Med Chem Lett, 2012):
In brackets after ≈: the same amount, converted by molar mass. Activity calls are given as the source filed them. The calls are words filed in the database; no cut-off is given here.

How the values were obtained:
[1] = organism: Homo sapiens; test: Inhibition of complement system in human fetal serum assessed as inhibition of hemolysis at 100 ug/mL incubated for 1 hr by spectrophotometric analysis
[2] = (§1) Inhibition of complement system in human fetal serum assessed as inhibition of hemolysis incubated for 1 hr by spectrophotometric analysis
[3] = organism: Homo sapiens; test: as §1
[4] = Inhibition of lectin pathway in human serum assessed as inhibition of C9 deposition at 10 ug/mL incubated for 1 hr by ELISA; format: cell-free
[5] = organism: Homo sapiens; test: Inhibition of alternative complement system in human serum assessed as inhibition of C9 deposition at 10 ug/mL incubated for 1 hr by ELISA; format: cell-free
[6] = organism: Homo sapiens; test: Inhibition of classical complement system in human serum assessed as inhibition of C9 deposition at 10 ug/mL incubated for 1 hr by ELISA; format: cell-free
[7] = Inhibition of lectin pathway in human serum assessed as inhibition of C9 deposition incubated for 1 hr by ELISA; format: cell-free
Outline: (§2)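 Normal human serum was added to coated plates and incubated with a range of inhibitor concentrations. The coating set the pathway: IgM for the classical pathway, mannan for the lectin pathway, and zymosan for the alternative pathway. C3, C4 and C9 deposition were then measured on the plates.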

[8] = Inhibition of alternative complement system in human serum assessed as inhibition of C9 deposition incubated for 1 hr by ELISA; format: cell-free; outline: as §2
[9] = Inhibition of classical complement system in human serum assessed as inhibition of C9 deposition incubated for 1 hr by ELISA; format: cell-free; outline: as §2
[10] = Inhibition of lectin pathway in human serum assessed as inhibition of C4 activation incubated for 1 hr by ELISA; format: cell-free; outline: as §2
[11] = organism: Homo sapiens; test: Inhibition of alternative complement system in human serum assessed as inhibition of C4 activation incubated for 1 hr by ELISA; format: cell-free; outline: as §2
[12] = Inhibition of lectin pathway in human serum assessed as inhibition of C3 activation incubated for 1 hr by ELISA; format: cell-free; outline: as §2
[13] = organism: Homo sapiens; test: Inhibition of classical complement system in human serum assessed as inhibition of C4 activation incubated for 1 hr by ELISA; format: cell-free; outline: as §2
[14] = organism: Homo sapiens; test: Inhibition of alternative complement system in human serum assessed as inhibition of C3 activation incubated for 1 hr by ELISA; format: cell-free; outline: as §2
[15] = organism: Homo sapiens; test: Inhibition of classical complement system in human serum assessed as inhibition of C3 activation incubated for 1 hr by ELISA; format: cell-free; outline: as §2
[16] = organism: Homo sapiens; test: Inhibition of complement system in human fetal serum assessed as inhibition of hemolysis at 10 ug/mL incubated for 1 hr by spectrophotometric analysis

Structure (SMILES) | IC50 [2] [nM] | further results
C[C@H](NC(=O)Nc1cccnc1)c1ccccc1 |  | inhibition [1]: inactive
COc1cccc(NC(=O)N[C@@H](C)c2ccccc2)c1 |  | inhibition [1]: inactive
COc1ccc(NC(=O)N(CCCO)[C@@H](C)c2ccccc2)cc1OCCCC(C)C | 223 | 
COc1ccc(NC(=O)N[C@@H](C)c2cccc(O)c2)cc1OCCCC(C)C | 77 | 
N=C(N)c1cc2ccc(OC(=O)c3cccs3)cc2s1 | 10 | 
COc1ccc(NC(=O)N[C@@H](C)c2ccccc2)cc1OCC(C)C | 870 | 
COc1ccc(NC(=O)N[C@@H](C)c2ccccc2[N+](=O)[O-])cc1OCCCC(C)C | 368 | 
CCCCOc1cc(NC(=O)NCCC(C)c2ccccc2)ccc1OC (configuration not stated) |  | inhibition [3]: inactive
C=CCOc1ccc(NC(=O)N[C@@H](C)c2ccccc2)cc1OC |  | inhibition [1]: inactive
C=CCOc1cc(NC(=O)N[C@@H](C)c2ccccc2)ccc1OC | 1750 | 
COc1ccc(NC(=O)N[C@@H](C)c2ccc(C(=O)O)cc2)cc1OCCCC(C)C | 761 | 
CCCCOc1cc(NC(=O)NC(CC)c2ccccc2)ccc1OC (configuration not stated) | 420 | 
COc1ccc(NC(=O)N(CCO)[C@@H](C)c2ccccc2)cc1OCCCC(C)C | 323 | 
CCCCOc1cc(NC(=O)N2CCCC2c2ccccc2)ccc1OC (configuration not stated) | 105 | 
CCC#CCOc1cc(NC(=O)N[C@@H](C)c2ccccc2)ccc1OC | 244 | 
COc1cc(NC(=O)N[C@@H](C)c2ccccc2)ccc1O |  | inhibition [1]: 14.6%
CCOC(=O)COc1cc(NC(=O)N[C@@H](C)c2ccccc2)ccc1OC | 6200 | 
CCCCCCCCCCCCOc1cc(NC(=O)N[C@@H](C)c2ccccc2)ccc1OC |  | inhibition [1]: inactive
CCCCCOc1cccc(NC(=O)N[C@@H](C)c2ccccc2)c1 | 3200 | 
CCCCOc1cc(NC(=O)N2CCCCC2c2ccccc2)ccc1OC (configuration not stated) |  | inhibition [3]: inactive
CCCCCOc1ccc(OC)cc1NC(=O)N[C@@H](C)c1ccccc1 |  | inhibition [3]: inactive
CCCCCCCCOc1cc(NC(=O)N[C@@H](C)c2ccccc2)ccc1OC | 1290 | 
COc1cc(NC(=O)N[C@@H](C)c2ccccc2)ccc1OCCNC(=O)OC(C)(C)C |  | inhibition [1]: inactive
COc1ccc(NC(=O)N(CCCN)[C@@H](C)c2ccccc2)cc1OCCCC(C)C | 7160 | 
COc1ccc(NC(=O)N[C@@H](C)c2ccc(C)cc2)cc1OCCCC(C)C | 327 | 

Structure (SMILES) | IC50 [2] [nM] | further results
COc1ccc(NC(=O)N[C@@H](C)c2ccc([N+](=O)[O-])cc2)cc1OCCCC(C)C | 1690 | 
COc1ccc(NC(=O)N[C@@H](C)c2ccc(C#N)cc2)cc1OCCCC(C)C | 1260 | 
COC(=O)c1ccc([C@H](C)NC(=O)Nc2ccc(OC)c(OCCCC(C)C)c2)cc1 | 535 | 
CCCCCOc1cc(OC)ccc1NC(=O)N[C@@H](C)c1ccccc1 |  | inhibition [3]: inactive
COCCOc1cc(NC(=O)N[C@@H](C)c2ccccc2)ccc1OC | 2000 | 
CCCCCCCOc1cc(NC(=O)N[C@@H](C)c2ccccc2)ccc1OC | 780 | 
CCCCOc1cc(NC(=O)NC2CCc3ccccc32)ccc1OC (configuration not stated) |  | inhibition [3]: inactive
CCCCCCOc1cc(NC(=O)N[C@@H](C)c2ccccc2)ccc1OC | 17 | 
COc1ccc(NC(=O)N[C@H](C)c2ccccc2)cc1OC |  | inhibition [1]: 16.9%
COc1ccc(NC(=O)N[C@@H](C)c2ccccc2)cc1OCCN1CCCCC1 | 35500 | 
CCCCCOc1ccccc1NC(=O)N[C@@H](C)c1ccccc1 |  | inhibition [3]: inactive
COc1ccc(NC(=O)N[C@@H](C)c2ccccc2)cc1OCCC(C)C | 630 | 
CCCCCOc1cc(OC)c(NC(=O)N[C@@H](C)c2ccccc2)c(OC)c1 |  | inhibition [3]: inactive
COc1cc(NC(=O)N[C@@H](C)c2ccccc2)ccc1OCc1ccccc1 |  | inhibition [1]: inactive
COc1ccc(NC(=O)N[C@@H](C)c2ccccc2)cc1OCCCC(C)C | 13 | inhibition [4]: 90%; inhibition [5]: 90%; inhibition [6]: 90%; IC50 [7]: 4.46 µg/mL (≈ 12 µM); IC50 [8]: 3.59 µg/mL (≈ 9.69 µM); IC50 [9]: 3.68 µg/mL (≈ 9.93 µM); inhibition [10]: inactive; inhibition [11]: inactive; inhibition [12]: inactive; inhibition [13]: inactive; inhibition [14]: inactive; inhibition [15]: inactive
COc1ccc(NC(=O)N[C@@H](C)c2ccccc2)cc1OCC1CCCCC1 | 468 | 
COc1ccc(N(C)C(=O)N[C@@H](C)c2ccccc2)cc1OCCCC(C)C | 540 | 
C[C@H](NC(=O)Nc1ccc(Cl)cc1)c1ccccc1 |  | inhibition [1]: inactive
CCCCCCCCCCOc1cc(NC(=O)N[C@@H](C)c2ccccc2)ccc1OC |  | inhibition [1]: inactive
CCCCOc1cc(NC(=O)N[C@@H](C)c2ccccc2)ccc1OC | 33 | 
C#CCOc1cc(NC(=O)N[C@@H](C)c2ccccc2)ccc1OC | 8300 | 
CCCCCOc1cc(NC(=O)N[C@@H](C)c2ccccc2)cc(OC)c1 | 270 | 
COc1ccc(NC(=O)N(CC(O)CO)[C@@H](C)c2ccccc2)cc1OCCCC(C)C (some centres not stated) | 368 | 
COc1ccc(NC(=O)NCc2cccc(-c3ccccc3)c2)cc1OC |  | inhibition [1]: inactive
COc1ccc(NC(=O)N[C@@H](C)c2ccc(F)cc2)cc1OCCCC(C)C | 402 | 

Structure (SMILES) | IC50 [2] [nM] | further results
COc1ccc(NC(=O)N[C@@H](C)c2ccccc2)cc1OC(C)C | 10600 | 
C=C(C)COc1cc(NC(=O)N[C@@H](C)c2ccccc2)ccc1OC | 7900 | 
COc1ccc(NC(=O)NCc2cccc3ccccc23)cc1OC |  | inhibition [1]: inactive
COc1ccc(NC(=O)N[C@@H](C)c2ccccc2)cc1OCc1ccccc1 |  | inhibition [1]: 32.7%
COc1ccc(N(CCCO)C(=O)N[C@@H](C)c2ccccc2)cc1OCCCC(C)C | 1580 | 
CCCOc1cc(NC(=O)N[C@@H](C)c2ccccc2)ccc1OC | 353 | 
CCCCOc1cc(NC(=O)NCC(C)c2ccccc2)ccc1OC (configuration not stated) |  | inhibition [3]: inactive
COc1ccc(NC(=O)N(C)Cc2ccccc2)cc1OC |  | inhibition [1]: 43.8%
COc1ccc(NC(=O)N(C)[C@@H](C)c2ccccc2)cc1OCCCC(C)C | 19 | 
CC#CCOc1cc(NC(=O)N[C@@H](C)c2ccccc2)ccc1OC | 1590 | 
CCOc1cc(NC(=O)N[C@@H](C)c2ccccc2)ccc1OC | 2860 | 
COc1ccc(NC(=O)N[C@@H](C)c2ccccc2)cc1OCCN1CCCC1 |  | inhibition [1]: inactive
C[C@H](NC(=O)Nc1ccccc1)c1ccccc1 |  | inhibition [1]: inactive
COc1ccc(NC(=O)N[C@@H](C)c2ccccc2)cc1OCC1CCCN(C)C1 (some centres not stated) | 3200 | 
COc1ccc(NC(=O)N[C@@H](C)c2ccc(C(F)(F)F)cc2)cc1OCCCC(C)C |  | inhibition [16]: inactive
COc1ccc(N(C)C(=O)N(C)[C@@H](C)c2ccccc2)cc1OCCCC(C)C |  | inhibition [1]: inactive
COc1ccc(NC(=O)N[C@@H](C)c2ccccc2)cc1O |  | inhibition [1]: 35.3%
CCCCCOc1cc(NC(=O)N[C@@H](C)c2ccccc2)ccc1OC | 19 | 
COc1ccc(NC(=O)N[C@@H](C)c2ccccc2)cc1OC | 50000 | 
COc1ccc(NC(=O)N[C@@H](C)c2ccc(O)cc2)cc1OCCCC(C)C | 139 | 
COc1ccc(NC(=O)N[C@@H](C)c2ccccc2)cc1 |  | inhibition [1]: inactive
CCOC(=O)COc1ccc(NC(=O)N[C@@H](C)c2ccccc2)cc1OC |  | inhibition [1]: inactive
COc1ccc(NC(=O)N[C@@H](C)c2ccc(Br)cc2)cc1OCCCC(C)C | 3390 | 
COc1ccc(NC(=O)N[C@@H](C)c2cccc(Br)c2)cc1OCCCC(C)C | 1320 | 
CCOc1ccc(NC(=O)N[C@@H](C)c2ccccc2)cc1OC |  | inhibition [1]: inactive
